Tests used:
Plasmodium vivax [1] = assay: Antimalarial activity against chloroquine-resistant Plasmodium vivax by Giemsa staining; type: functional, organism-based
Procedure, shortened: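 Ex vivo P. vivax isolates came from clinic outpatients with parasitemia >5,000 μl−1 and were tested with a modified WHO microtest. Incubation ran until the drug-free control reached ≥40% schizonts. Giemsa-stained thick smears from each well were read for schizonts per 200 asexual parasites and normalized to control. IC50 was derived by nonlinear regression.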

Homo sapiens [2] = assay: Toxicity in patient infected with chloroquine-resistant Plasmodium vivax assessed as occurrence of anemia at total dose of 30 mg/kg administered as three daily doses measured 7 days post dose; type: organism-based; set-up: dose 30 mg/kg; conditions: in vivo, 168 h
Procedure, shortened: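 Patients received oral amodiaquine 30 mg base/kg split over three daily doses, with 60-min observation after each dose. Children were given crushed tablet in water. Anemia was defined as hemoglobin <10 g/dl. Primaquine was deferred to day 28.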

Homo sapiens [3] = assay: Toxicity in human infected with chloroquine-Resistant Plasmodium vivax assessed as occurrence of nausea at total dose of 30 mg/kg administered as three daily doses; type: organism-based; set-up: dose 30 mg/kg; conditions: in vivo
Procedure, shortened: (§1)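 Oral amodiaquine 30 mg base/kg total, given as three daily doses. For children, the tablet was crushed and given as a suspension in water. Primaquine […] for 14 days was withheld until day 28 if there was no G6PD deficiency.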

Plasmodium vivax [4] = assay: Antimalarial activity against chloroquine-resistant Plasmodium vivax infected in human assessed as clearance of peripheral parasitemia at total dose of 30 mg/kg administered as three daily doses measured within 24 hrs post dose; type: functional; procedure, shortened: as §1
Homo sapiens [5] = assay: Toxicity in patient infected with chloroquine-resistant Plasmodium vivax assessed as occurrence of anemia at total dose of 30 mg/kg administered as three daily doses measured 28 days post dose; conditions: in vivo, 672 h
Plasmodium vivax [6] = assay: Antimalarial activity against chloroquine-resistant Plasmodium vivax infected in human assessed as clearance of peripheral parasitemia at total dose of 30 mg/kg administered as three daily doses measured 48 hrs post dose; type: functional; procedure, shortened: as §1
Homo sapiens [7] = assay: Toxicity in patient infected with chloroquine-resistant Plasmodium vivax assessed as occurrence of vomiting at total dose of 30 mg/kg administered as three daily doses measured […]; type: organism-based; set-up: dose 30 mg/kg; conditions: in vivo
Procedure, shortened: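 Three daily oral doses of amodiaquine, 30 mg base/kg total, were given under observation for 60 min. Patients who vomited were withdrawn and retreated with oral quinine. Children received crushed tablet suspended in water.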

Plasmodium vivax [8] = assay: Antimalarial activity against chloroquine-Resistant Plasmodium vivax infected in human assessed as parasite recurrence rate at total dose of 30 mg/kg administered as three daily doses measured on day 28 post dose; type: functional; procedure, shortened: as §1

For `OC(c1cc(C(F)(F)F)nc2c(C(F)(F)F)cccc12)C1CCCCN1` (stereo not drawn) [MEFLOQUINE], which IC50 (Plasmodium vivax [1]) is on record?
The IC50 was 8.2 nM.

Which IC50 (Plasmodium vivax [1]) does the source give for `CCN(CC)CCCC(C)Nc1ccnc2cc(Cl)ccc12` (stereo not drawn) [CHLOROQUINE] here?
The IC50 was 52.7 nM.

For `Clc1ccc2c(N3CCN(CCCN4CCN(c5ccnc6cc(Cl)ccc56)CC4)CC3)ccnc2c1` [PIPERAQUINE], which IC50 (Plasmodium vivax [1]) is on record?
Its IC50 is 17.5 nM.

With `C[C@H]1[C@H](OC(=O)CCC(=O)O)O[C@@H]2O[C@@]3(C)CC[C@H]4[C@H](C)CC[C@@H]1[C@@]24OO3` [ARTESUNATE] as the compound, how does the IC50 (Plasmodium vivax [1]) read?
The IC50 was 1.29 nM.

With `CCN(CC)Cc1cc(Nc2ccnc3cc(Cl)ccc23)ccc1O.Cl` as the compound, how does the Activity (Homo sapiens [2]) read?
Its Activity is 30%.

What about the Activity (Homo sapiens [3]) of the same compound?
Its Activity is 4.5%.

And the Activity (Plasmodium vivax [4])?
Its Activity is 52%.

And the Activity (Homo sapiens [5])?
The Activity was “Non-toxic”.

What about the Activity (Plasmodium vivax [6]) of the same compound?
Its Activity is 91%.

What about the IC50 (Plasmodium vivax [1]) of the same compound?
Its IC50 is 11.3 nM.

And the Activity (Homo sapiens [7])?
The Activity was 4.6%.

What about the Activity (Plasmodium vivax [8]) of the same compound?
The Activity was 22.8%.

`CCCCN(CCCC)CC(O)c1cc(Cl)cc2c1-c1ccc(Cl)cc1/C2=C/c1ccc(Cl)cc1` (stereo not drawn) [LUMEFANTRINE] was tested. Which IC50 (Plasmodium vivax [1]) did it give?
Its IC50 is 16 nM.
